Shown are actives, neighbours in structure and some others; about 4.3% of the full set was active somewhere.
TAAR1 agonist = agonists of human TAAR1 | activation, % at 3 µM | actives 0.99% (n = 360,000) | AID 624467 | CHO RD-HGA16 TAAR1, Fluo-8 calcium fluorescence; vehicle wells 0%, saturating PEA agonist 100% | Q96RJ0;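 active = activation above the mean activation of all test compounds in the run plus 3 SD, cut at about 38% in these data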
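System: CHO-derived RD-HGA16 cells with stable Gα16 and human TAAR1 / Times: 17-24 h plating, Fluo-8 75 min 37 °C, 30 min RT / Technique: calcium-sensitive Fluo-8 signal, excitation 470-495, emission 515-575 nm / Measure: % activation relative to PEA EC100 response / Benchmarks: DMSO and PEA EC100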
HTR2A ag = mouse HTR2A agonism via beta-arrestin recruitment. P35363. CHO-K1 mHTR2A beta-arrestin complementation, luminescence; percent of 30 µM serotonin response. activation, % at 7.6 µM. actives 0.66% (n = 360,000);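 active = activation above a run cutoff, the mean activation of all tested compounds plus 3 SD, cut at about 14% in these data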;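 note: 0% = plate median of compound wells and 100% = 30 µM serotonin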
Target sequence (P35363 whole entry, looked up): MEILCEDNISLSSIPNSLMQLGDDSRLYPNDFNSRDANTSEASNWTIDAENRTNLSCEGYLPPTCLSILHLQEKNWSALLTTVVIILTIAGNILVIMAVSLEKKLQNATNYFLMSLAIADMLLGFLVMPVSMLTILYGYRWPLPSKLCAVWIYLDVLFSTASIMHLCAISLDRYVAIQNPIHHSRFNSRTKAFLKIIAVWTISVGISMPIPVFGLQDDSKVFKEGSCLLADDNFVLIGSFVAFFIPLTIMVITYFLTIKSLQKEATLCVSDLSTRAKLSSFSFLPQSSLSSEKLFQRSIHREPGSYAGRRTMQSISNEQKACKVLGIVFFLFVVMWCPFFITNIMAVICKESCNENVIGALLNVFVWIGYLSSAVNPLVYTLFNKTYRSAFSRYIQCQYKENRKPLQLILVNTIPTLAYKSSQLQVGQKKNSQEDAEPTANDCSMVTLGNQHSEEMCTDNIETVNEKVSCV
MC4R antagonist = human MC4R antagonism in cAMP assay; P32245; MC4R-expressing cells, MTII-stimulated cAMP, LANCE TR-FRET; inhibition, % at 6.5 µM; actives 0.48% (n = 360,000); AID 540295;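 active = inhibition above its plate's cutoff, the mean of tested wells on that plate plus 3 SD, cut at about 29% in these data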;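 note: 0% = Melanotan II alone and 100% = Melanotan II plus saturating MCL0020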
Target sequence (P32245 whole entry, looked up): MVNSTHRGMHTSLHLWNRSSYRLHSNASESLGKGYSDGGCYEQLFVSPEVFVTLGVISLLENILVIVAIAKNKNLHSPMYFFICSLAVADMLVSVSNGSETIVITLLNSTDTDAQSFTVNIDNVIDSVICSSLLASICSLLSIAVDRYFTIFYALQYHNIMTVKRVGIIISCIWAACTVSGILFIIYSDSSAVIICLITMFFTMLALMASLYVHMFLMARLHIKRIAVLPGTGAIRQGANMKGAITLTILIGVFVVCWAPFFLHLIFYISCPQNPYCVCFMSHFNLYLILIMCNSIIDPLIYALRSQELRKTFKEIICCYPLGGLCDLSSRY
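system = U2OS cells with stable human MC4R expression | also added = Melanotan II challenge after compound preincubation | dosing = one concentration, 6.5 µM nominal | incubation = compound 30 min, challenge 1 h, detection 1 h | measured by = TR-FRET with Eu-cAMP and labeled anti-cAMP, 671 nm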
MC4R barr agon = agonists of human melanocortin 4 receptor (MC4R) beta-arrestin; P32245; U2OS MC4R beta-arrestin complementation, luminescence; percent of melanotan II response, DMSO zero; activation, % at 8.9 µM; actives 0.98% (n = 360,000);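 active = activation above a per-plate cutoff, the mean activation of sample wells on that plate plus 3 SD, cut at about 8% in these data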
Beta2AR agonist = agonists of human beta-2 adrenergic receptor inducing internalization; Am2.2-beta2AR cells, FAP receptor internalization, flow cytometry; P07550; response, % (no concentration beside the values); actives 0.43% (n = 340,000);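 active = response above a set limit, near 3 SD of response in nonfluorescent compounds, cut at about 42% in these data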
TAAR1 antagonist = human TAAR1 antagonism | Q96RJ0 | CHO RD-HGA16 TAAR1, Fluo-8 calcium fluorescence, antagonist | inhibition, % at 3 µM | actives 1.5% (n = 360,000) | AID 624466;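 active = inhibition above a per-plate cutoff, the mean inhibition of test compounds on that plate plus 3 SD, cut at about 49% in these data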;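 note: 0% = DMSO plus EC80 beta-PEA response and 100% = DMSO alone without agonist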
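Assay system: RD-HGA16 CHO cells with stable hTAAR1 and Gα16 / Reagent: EC80 β-phenethylamine stimulus / Doses: 3 µM, single point / Timing: dye loading 75 min at 37 °C, then 30 min room temperature / Measured by: Fluo-8 intracellular calcium dye fluorescence, real-time kinetic reads / Controls: vehicle wells and EC80 agonist wells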
Beta2AR ag CP1 = activates human beta-2 adrenergic receptor; actives 25% (n = 1,100); AID 540358; Am2.2-beta2AR cells, FAP surface receptor, flow cytometry; active compounds read low; shares compounds with Beta2AR agonist; percent response (surface receptor), % at 10 µM;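 active = surface receptor percent response at or below 58%, roughly 3 SD from nonfluorescent compounds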
B2AR FAP counter = counter-screen for beta-2AR agonists: fluorescence in Am2.2 cells; shares compounds with Beta2AR agonist; FAP fluorogen flow cytometry, fluorescence counterscreen; active compounds read low; calls only at 10 µM; 1,100 tested, under 10 active;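 active = percent response below a set limit in fluorescence channel 1 and below 50% in channel 8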
U2OS cAMP counter = counter-screen for MC4R antagonists: nonselective cAMP signaling inhibitors; shares compounds with MC4R antagonist; parental U2OS, forskolin cAMP, LANCE TR-FRET; inhibition, % at 6.5 µM; actives 26% (n = 1,600);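 active = mean inhibition over triplicates above the low-control well mean plus 3 SD, set per campaign, cut at about 13% in these data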;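 note: signal is single emission at 671 nm which falls as cellular cAMP rises; 0% = forskolin-stimulated wells and 100% = buffer without forskolin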
MC4R cAMP antag = human MC4R cAMP antagonism confirmation; shares compounds with MC4R antagonist; MC4R-expressing cells, MTII-stimulated cAMP, TR-FRET; inhibition, % at 6.5 µM; actives 27% (n = 1,600); in the data active = inhibition above about 29%;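 note: 0% = agonist stimulated wells alone and 100% = agonist stimulated wells plus saturating reference antagonist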
MC4R barr conf = human MC4R beta-arrestin agonism confirmation; activation, % at 8.9 µM; U2OS MC4R beta-arrestin recruitment, luminescence; scaled DMSO 0%, Melanotan II 100%; actives 31% (n = 2,400); shares compounds with MC4R barr agon;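 active = mean activation across replicates above the hit cutoff set in the earlier primary screen, cut at about 8% in these data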
MOR-DOR barr ag = counter-screen for MC4R agonists: agonists of mu-delta opioid heterodimer. shares compounds with MC4R barr agon. U2OS PathHunter beta-arrestin, beta-gal luminescence; percent of deltorphin B response, DMSO zero. activation, % at 9.2 µM. actives 5.8% (n = 2,400). AID 602194;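 active = mean activation across replicates exceeds the hit threshold derived in the earlier primary screen, cut at about 18% in these data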;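 note: 100% = deltorphin B at 0.9 µM final and 0% = DMSO alone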
TAAR1 nonsel count = nonselective antagonist in TAAR1 antagonist counter-screen. shares compounds with TAAR1 antagonist. counterscreen cell line, calcium fluorescence, antagonist mode. inhibition, % at 3 µM. actives 77% (n = 2,400); in the data active = inhibition above about 22%;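 note: CHO-Ga16 host cells stimulated with ATP at an EC80 level; 0% = agonist EC80 plus vehicle and 100% = vehicle without agonist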
TAAR1 antag conf = confirmation of human TAAR1 antagonists | shares compounds with TAAR1 antagonist | TAAR1-expressing cells, fluorescence antagonist read-out | inhibition, % at 3 µM | actives 40% (n = 2,400) | AID 651785; in the data active = inhibition above about 49%;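 note: CHO-Ga16 host cells challenged with agonist PEA near its EC80; 0% = agonist at EC80 plus vehicle and 100% = vehicle with no agonist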
Ga16 ag counter-1 = nonselective Ga16 agonist in TAAR1 antagonist counter-screen. actives 18% (n = 2,400). activation, % at 3 µM. shares compounds with TAAR1 antagonist. Ga16-expressing cells, calcium fluorescence, agonist counterscreen; in the data active = activation above about 12%;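 note: 0% = vehicle wells and 100% = saturating stimulus response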
TAAR1 ag count = activates human TAAR1 in antagonist counter-screen | shares compounds with TAAR1 antagonist | hTAAR1 cell line, fluorescence activation, agonist mode | activation, % at 3 µM | actives 2% (n = 2,400); in the data active = activation above about 37%;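 note: CHO cells stably expressing TAAR1 with calcium dye readout; 0% = DMSO vehicle and 100% = full agonist response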
TAAR1 ag confirm = confirmation of human TAAR1 agonists. shares compounds with TAAR1 agonist. CHO RD-HGA16 TAAR1, Fluo-8 calcium fluorescence; scaled: DMSO 0%, maximal phenethylamine 100%. activation, % at 3 µM. actives 82% (n = 2,400). AID 651783;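 active = activation above a cutoff set at the run's mean compound activation plus 3 SD, cut at about 39% in these data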
Ga16 ag counter-2 = nonselective agonist in parental cells, TAAR1 agonist counter-screen; shares compounds with TAAR1 agonist; CHO-Ga16 parental, Fluo-8 calcium fluorescence; normalized to maximal ATP response, DMSO zero; activation, % at 3 µM; actives 50% (n = 2,400); AID 651787;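 active = activation above the run cutoff, the mean activation over all tested wells plus 3 SD, cut at about 12% in these data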;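 note: 0% = DMSO wells and 100% = maximal ATP response on the peak over basal ratio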
TAAR1 desensitize = TAAR1 response desensitization, agonist counter-screen; inhibition, % at 3 µM; AID 651951; actives 46% (n = 2,400); CHO RD-HGA16 hTAAR1, Fluo-8 calcium, beta-PEA response inhibition; shares compounds with TAAR1 agonist;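 active = inhibition above the run cutoff, the mean inhibition of all test compounds plus 3 SD, cut at about 49% in these data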;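 note: beta-PEA stimulus applied at its EC80; loss of beta-PEA calcium signal after compound pretreatment read as receptor desensitization; 0% = DMSO with beta-PEA at EC80 and 100% = DMSO alone without agonist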
Ga16 antag count = counter-screen for TAAR1 agonists: nonselective Ga16 antagonists; shares compounds with TAAR1 agonist; CHO-Ga16 ATP-induced calcium, Fluo-8 fluorescence; inhibition, % at 3 µM; actives 39% (n = 2,400); AID 651952;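 active = inhibition above the plate's mean compound inhibition plus 3 SD, computed per plate, cut at about 22% in these data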;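 note: 0% = EC80 ATP with DMSO and 100% = DMSO wells without ATP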
An asterisk follows results filed as active; i = inactive; / = no result given.

SMILES	TAAR1 agonist	HTR2A ag	MC4R antagonist	MC4R barr agon	Beta2AR agonist	TAAR1 antagonist	Beta2AR ag CP1	B2AR FAP counter	TAAR1 nonsel count	TAAR1 antag conf	Ga16 ag counter-1	TAAR1 ag count	others
O=C(COC(=O)c1ccc(Cl)c([N+](=O)[O-])c1)NC1CCCC1	1	2	25	-2	10	4	/	/	/	/	/	/
O=C(Nc1ccc(S(=O)(=O)N2CCCCC2c2cccnc2)cc1)c1ccccc1F (centres undefined)	12	0	0	-2	-5	56*	134	i	27*	34	10	9
COc1ccc(S(=O)(=O)N(Cc2cccnc2)Cc2cc3ccccc3[nH]c2=O)cc1	11	-3	15	-2	-5	51*	152	i	15	25	6	4
COc1cccc(CNCCc2c[nH]c3ccccc23)c1OCc1ccc(F)cc1	28	-4	0	2	34	32	/	/	/	/	/	/
Cc1ccc(NS(=O)(=O)c2cccc(C(=O)NCC(c3ccco3)N3CCCC3)c2)cc1 (centres undefined)	21	-11	0	0	-3	4	/	/	/	/	/	/
O=C(CCCN1CCN(c2ccccc2)CC1)c1ccc(F)cc1	1	-7	-3	1	/	-33	/	/	/	/	/	/
Cc1cccc(C(=O)NCC(c2cccs2)N2CCOCC2)c1 (centres undefined)	1	2	21	-1	7	-11	/	/	/	/	/	/
Clc1ccc(OCc2nnc(SCc3nc4ccccc4[nH]3)n2Cc2ccco2)cc1	7	3	3	-2	111*	50*	39*	i	45*	54*	14*	15
O=C(CSc1nc2ccc(NC(=O)c3ccccc3C(=O)O)cc2s1)Nc1c(Cl)cccc1Cl	-1	-1	0	-2	8	-22	/	/	/	/	/	/
Cc1ccc(C(=O)OCC(=O)Nc2nc(-c3ccccc3)cs2)cc1NC(=O)c1ccco1	16	-1	11	0	54*	83*	38*	i	37*	54*	9	7
CC(C)Oc1ccc(C(CCNCc2ccc(O)cc2)c2ccccc2)cc1 (centres undefined)	70*	-13	2	12*	34	36	103	i	/	/	/	/	MC4R barr conf=24*;MOR-DOR barr ag=24*;TAAR1 ag confirm=57*;Ga16 ag counter-2=29*;TAAR1 desensitize=40;Ga16 antag count=35*
O=C(Nc1ccc2nc(SCc3ccc(Cl)cc3)sc2c1)c1ccccc1C(=O)N1CCOCC1	20	-2	64*	10.0*	107*	76*	17*	i	34*	54*	11	12	U2OS cAMP counter=30*;MC4R cAMP antag=66*;MC4R barr conf=24*;MOR-DOR barr ag=17
COc1cccc(-c2cnc3c(c2)C(=O)N([C@H](C)CO)C[C@@H](C)[C@H](CN(C)C(=O)Nc2ccccc2F)O3)c1	5	-1	2	-2	/	-24	/	/	/	/	/	/
O=C1NCN(c2ccccc2)C12CCN(CCCC(c1ccc(F)cc1)c1ccc(F)cc1)CC2	37	-4	4	7	49*	78*	82	i	47*	48	20*	35
COc1cc(CNCCc2c[nH]c3ccccc23)ccc1OCc1ccc(F)cc1	60*	6	-2	9.2*	72*	50*	56*	i	/	/	/	/	TAAR1 ag confirm=54*;Ga16 ag counter-2=30*;TAAR1 desensitize=52*;Ga16 antag count=49*
O=C(COC(=O)c1ccccc1C(=O)c1ccc(Cl)c([N+](=O)[O-])c1)NC1CCCCCC1	13	-4	64*	-3	53*	74*	9.7*	i	35*	54*	9	10	U2OS cAMP counter=12;MC4R cAMP antag=31*
Cc1ccc(Cn2c(C)c(C(=O)NCc3ccc4c(c3)OCO4)sc2=O)cc1	3	-6	-8	2	/	10	/	/	/	/	/	/
